ChEMBL document CHEMBL3616366, “Design, synthesis and biological activity of new amides derived from 3-methyl-3-phenyl-2,5-dioxo-pyrrolidin-1-yl-acetic acid” (Eur J Med Chem, 2015)
The source made the active and inactive calls.

Assays:
[1] = test system: Mus musculus; test: Antinociceptive activity in albino CD-1 mouse assessed as reduction in licking and biting time during phase 2 at 114.68 mg/kg, ip administered 30 mins prior to formalin challenge measured between 25.0 to 30.0 mins relative to control; format: functional; parameters: scale not given: the % may be the effect or the level left
[2] = test system: Mus musculus; test: Neurotoxicity in albino CD-1 mouse assessed as motor performance by measuring time spent in chimney at 114.68 mg/kg, ip administered 30 mins prior to chimney test (reference value: 6.29 +/- 2.48 sec); format: toxicity, organism-based; conditions: in vivo
[3] = species on record: Rattus norvegicus; test: Displacement of [3H]BTX from voltage-sensitive sodium channel site2 in rat cerebral cortex at 100 uM measured after 60.0 mins by scintillation counting; format: tissue-based
[4] = test system: Mus musculus; test: Anticonvulsant activity in albino CD-1 mouse assessed as protection against maximal electroshock-induced seizure at 30 to 300 mg/kg, ip measured after 0.5 hrs; format: functional; conditions: CD-1, ip, read-out: MED
In short: (§1)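 Male CD-1 mice (16–26 g), compound suspended in 0.5% methylcellulose/water, i.p. at 30, 100, 300 mg/kg; four mice per group, each used once. Electroconvulsion by electrical stimulus 0.2 s at 50 Hz; protection scored at 0.5 and 2 h. Value is minimum dose showing activity.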

[5] = test system: Mus musculus; test: Anticonvulsant activity in albino CD-1 mouse assessed as protection against maximal electroshock-induced seizure at 30 to 300 mg/kg, ip measured after 2.0 hrs; format: functional; conditions: for minimal effective dose: CD-1, ip, read-out: MED; in short: as §1
[6] = test system: Mus musculus; test: Anticonvulsant activity in albino CD-1 mouse assessed as protection against subcutaneous pentylenetetrazole-induced seizure at 30 to 300 mg/kg, ip measured after 0.5 hrs; format: functional
In short: (§2)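 Male CD-1 mice given compound i.p. (0.5% methylcellulose suspension) at 30, 100, 300 mg/kg, four per group; pentylenetetrazole 85 mg/kg s.c. at 0.5 or 2 h. Absence of clonic convulsions (≥5 s) over 30 min observation counts as protection. Minimum active dose reported.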

[7] = test system: Mus musculus; test: Anticonvulsant activity in albino CD-1 mouse assessed as protection against subcutaneous pentylenetetrazole-induced seizure at 30 to 300 mg/kg, ip measured after 2.0 hrs; format: functional; in short: as §2
[8] = test system: Mus musculus; test: Neurotoxicity in albino CD-1 mouse assessed as motor impairment at 30 to 300 mg/kg mg/kg, ip measured after 0.5 hrs by rotarod test; format: toxicity, organism-based; conditions: in vivo
In short: (§3)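 Rotarod in male CD-1 mice at 0.5 and 2 h after i.p. 30, 100 or 300 mg/kg (methylcellulose suspension); motor impairment = inability to keep balance on rod turning at 10 rpm for at least 1 min. Minimum neurotoxic dose reported.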

[9] = test system: Mus musculus; test: Neurotoxicity in albino CD-1 mouse assessed as motor impairment at 30 to 300 mg/kg mg/kg, ip measured after 2 hrs by rotarod test; format: toxicity, organism-based; conditions: in vivo; in short: as §3
[10] = test system: Mus musculus; test: Anticonvulsant activity in ip dosed albino CD-1 mouse assessed as protection against maximal electroshock-induced seizure; format: functional; conditions: CD-1, ip
In short: (§4)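 Quantitative work at time of peak effect previously estimated in screening; groups of six mice given various i.p. doses until ≥3 points within 10–90% seizure protection (MES or scPTZ) or minimal motor impairment on rotarod (10 rpm, failure to hold ≥1 min).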

[11] = test system: Mus musculus; test: Anticonvulsant activity in ip dosed albino CD-1 mouse assessed as protection against subcutaneous pentylenetetrazole-induced seizure; format: functional; in short: as §4
[12] = test system: Mus musculus; test: Anticonvulsant activity in ip dosed albino CD-1 mouse assessed as protection against maximal electroshock-induced seizure measured as time to peak effect; format: functional; in short: as §4
[13] = test system: Mus musculus; test: Anticonvulsant activity in ip dosed albino CD-1 mouse assessed as protection against subcutaneous pentylenetetrazole-induced seizure measured as time to peak effect; format: functional; in short: as §4
[14] = Neurotoxicity in ip dosed albino CD-1 mouse assessed as motor impairment by rotarod test; format: toxicity, organism-based; conditions: in vivo; in short: as §4
[15] = Protective index, ratio of TD50 for neurotoxicity in ip dosed albino CD-1 mouse to ED50 for anticonvulsant activity in ip dosed maximal electoshock-induced seizure albino CD-1 mouse model; format: toxicity, organism-based; conditions: in vivo, read-out: Ratio TD50/ED50
In short: (§5)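 Protective index computed as TD50 (rotarod) divided by ED50 (MES or scPTZ), both from probit analysis on groups of six i.p.-dosed mice.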

[16] = Protective index, ratio of TD50 for neurotoxicity in ip dosed albino CD-1 mouse to ED50 for anticonvulsant activity in ip dosed subcutaneous pentylenetetrazole-induced seizure albino CD-1 mouse model; format: toxicity, organism-based; conditions: in vivo, read-out: Ratio TD50/ED50; in short: as §5
[17] = test system: Mus musculus; test: Antinociceptive activity in albino CD-1 mouse assessed as reduction in licking and biting time during phase 1 at 114.68 mg/kg, ip administered 30 mins prior to formalin challenge relative to control; format: functional; parameters: scale not given: the % may be the effect or the level left
[18] = test system: Mus musculus; test: Antinociceptive activity in albino CD-1 mouse assessed as reduction in licking and biting time during phase 2 at 114.68 mg/kg, ip administered 30 mins prior to formalin challenge measured between 15.0 to 30.0 mins relative to control; format: functional; parameters: scale not given: the % may be the effect or the level left
[19] = test system: Mus musculus; test: Antinociceptive activity in albino CD-1 mouse assessed as reduction in licking and biting time during phase 2 at 114.68 mg/kg, ip administered 30 mins prior to formalin challenge measured between 15.0 to 20.0 mins relative to control; format: functional; parameters: scale not given: the % may be the effect or the level left
[20] = test system: Mus musculus; test: Neurotoxicity in albino CD-1 mouse assessed as motor performance by measuring time spent in chimney at 104.11 mg/kg, ip administered 2.0 hrs prior to chimney test (reference value: 6.29 +/- 2.48 sec); format: toxicity, organism-based; conditions: in vivo
[21] = test system: Mus musculus; test: Anticonvulsant activity in ip dosed albino CD-1 mouse assessed as protection against 6 Hz current-induced seizure measured after 0.5 hrs; format: functional; conditions: CD-1, ip, read-out: MED
In short: (§6)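 6-Hz psychomotor test: corneal stimulation 32 mA, 0.2 ms monopolar rectangular pulses at 6 Hz for 3 s, mice restrained then released to observation cage. Protected if normal exploratory behaviour resumes within 10 s. Doses 30, 100, 300 mg/kg i.p.; read at 0.5 and 2 h; minimum active dose.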

[22] = test system: Mus musculus; test: Anticonvulsant activity in ip dosed albino CD-1 mouse assessed as protection against 6 Hz current-induced seizure measured after 2.0 hrs; format: functional; in short: as §6
[23] = test system: Mus musculus; test: Antinociceptive activity in albino CD-1 mouse assessed as reduction in licking and biting time during phase 1 at 104.11 mg/kg, ip administered 2.0 hrs prior to formalin challenge relative to control; format: functional; parameters: scale not given: the % may be the effect or the level left
[24] = test system: Mus musculus; test: Antinociceptive activity in albino CD-1 mouse assessed as reduction in licking and biting time during phase 2 at 104.11 mg/kg, ip administered 2.0 hrs prior to formalin challenge measured between 15.0 to 30.0 mins relative to control; format: functional; parameters: scale not given: the % may be the effect or the level left
[25] = test system: Mus musculus; test: Antinociceptive activity in albino CD-1 mouse assessed as reduction in licking and biting time during phase 2 at 104.11 mg/kg, ip administered 2.0 hrs prior to formalin challenge measured between 15.0 to 20.0 mins relative to control; format: functional; parameters: scale not given: the % may be the effect or the level left
[26] = test system: Mus musculus; test: Antinociceptive activity in albino CD-1 mouse assessed as reduction in licking and biting time during phase 2 at 104.11 mg/kg, ip administered 2.0 hrs prior to formalin challenge measured between 20.0 to 25.0 mins relative to control; format: functional; parameters: scale not given: the % may be the effect or the level left
[27] = test system: Mus musculus; test: Antinociceptive activity in albino CD-1 mouse assessed as reduction in licking and biting time during phase 2 at 97.51 mg/kg, ip administered 30 mins prior to formalin challenge measured between 25.0 to 30.0 mins relative to control; format: functional; parameters: scale not given: the % may be the effect or the level left
[28] = test system: Mus musculus; test: Neurotoxicity in albino CD-1 mouse assessed as motor performance by measuring time spent in chimney at 97.51 mg/kg, ip administered 30 mins prior to chimney test (reference value: 6.29 +/- 2.48 sec); format: toxicity, organism-based; conditions: in vivo
[29] = test system: Salmonella typhimurium; test: Mutagenic activity in Salmonella typhimurium TA100 assessed as mutagenicity index at 40 ng/ml by Ames test; format: toxicity, organism-based; conditions: salmonella enterica subsp. enterica serovar typhimurium
In short: (§7)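 Ames TA100 liquid pre-incubation (minimal medium, 37 °C) and V. harveyi assay (BOSS medium, 30 °C); test at 40 ng/ml, triplicate. Mutagenic index = induced revertants / spontaneous revertants (DMSO control); M.I. ≥2 considered mutagenic.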

[30] = test system: Vibrio harveyi; test: Mutagenic activity in Vibrio harveyi BB7 assessed as mutagenicity index at 40 ng/ml; format: organism-based; conditions: in vivo; in short: as §7
[31] = test system: Vibrio harveyi; test: Mutagenic activity in Vibrio harveyi BB7XM assessed as mutagenicity index at 40 ng/ml; format: organism-based; conditions: in vivo; in short: as §7
[32] = test system: Salmonella typhimurium; test: Antimutagenic activity in Salmonella typhimurium TA100 assessed as inhibition of nitroquinoline-N-oxide-induced revertant colonies by Ames test; format: functional, Salmonella enterica subsp. enterica serovar Typhimurium
In short: (§8)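 Revertants induced by 4-nitroquinoline-N-oxide (final 40 ng/ml) with versus without test compound; TA100 at 37 °C, V. harveyi strains at 30 °C in BOSS medium. Three independent repetitions; inhibition % = 100 − (R1/R2 × 100); 25–40% moderate, ≥40% strong.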

[33] = test system: Vibrio harveyi; test: Antimutagenic activity in Vibrio harveyi BB7 assessed as inhibition of nitroquinoline-N-oxide-induced revertant colonies; format: functional; in short: as §8
[34] = test system: Vibrio harveyi; test: Antimutagenic activity in Vibrio harveyi BB7XM assessed as inhibition of nitroquinoline-N-oxide-induced revertant colonies; format: functional; in short: as §8
[35] = test system: Mus musculus; test: Antinociceptive activity in albino CD-1 mouse assessed as reduction in licking and biting time during phase 1 at 97.51 mg/kg, ip administered 30 mins prior to formalin challenge relative to control; format: functional; parameters: scale not given: the % may be the effect or the level left
[36] = test system: Mus musculus; test: Antinociceptive activity in albino CD-1 mouse assessed as reduction in licking and biting time during phase 2 at 97.51 mg/kg, ip administered 30 mins prior to formalin challenge measured between 15.0 to 30.0 mins relative to control; format: functional; parameters: scale not given: the % may be the effect or the level left
[37] = test system: Mus musculus; test: Antinociceptive activity in albino CD-1 mouse assessed as reduction in licking and biting time during phase 2 at 97.51 mg/kg, ip administered 30 mins prior to formalin challenge measured between 15.0 to 20.0 mins relative to control; format: functional; parameters: scale not given: the % may be the effect or the level left
[38] = test system: Mus musculus; test: Antinociceptive activity in albino CD-1 mouse assessed as reduction in licking and biting time during phase 2 at 97.51 mg/kg, ip administered 30 mins prior to formalin challenge measured between 20.0 to 25.0 mins relative to control; format: functional; parameters: scale not given: the % may be the effect or the level left

Row | inhibition [3] | SMILES | minimal effective dose [4] | MTC [8] | MTC [9] | ED50 [10] | Time [12] | Time [13] | TD50 [14] | selectivity ratio [15] | minimal effective dose [5] | MED [6] | MED [7] | minimal effective dose [21] | also measured
1 | 56.1% | CC1(c2ccccc2)CC(=O)N(CC(=O)N2CCN(c3ccccc3F)CC2)C1=O (stereo not drawn) | 100 mg/kg | 300 mg/kg | 300 mg/kg | 115 mg/kg | 0.5 h | 0.5 h | 302 mg/kg | 2.64 | – | – | – | – | Activity [1]: 81%; Time [2]: 6.5 s; MED [5]: inactive; minimal effective dose ([6]; CD-1, 0.5 h, read-out: MED): 100 mg/kg; minimal effective dose ([7]; CD-1, 2 h, read-out: MED): 300 mg/kg; ED50 [11]: 97.1 mg/kg; selectivity ratio [16]: 3.11; Activity [17]: 73.3%; Activity [18]: 87.1%; Activity [19]: 98%
2 | – | CC1(c2ccccc2)CC(=O)N(CC(=O)N2CCN(c3ccc(F)cc3)CC2)C1=O (stereo not drawn) | 100 mg/kg | 300 mg/kg | 300 mg/kg | 104 mg/kg | 2 h | 2 h | 248 mg/kg | 2.37 | 100 mg/kg | inactive | inactive | 300 mg/kg | Time [20]: 6.14 s; minimal effective dose ([22]; CD-1, ip, read-out: MED): 300 mg/kg; Activity [23]: 60%; Activity [24]: 82.3%; Activity [25]: 95%; Activity [26]: 95%
3 | 44.6% | COc1ccccc1N1CCN(C(=O)CN2C(=O)CC(C)(c3ccccc3)C2=O)CC1 (stereo not drawn) | 100 mg/kg | 300 mg/kg | 300 mg/kg | 97.5 mg/kg | 0.5 h | 0.5 h | 240 mg/kg | 2.46 | 300 mg/kg | inactive | inactive | 100 mg/kg | Activity [27]: 98%; Time [28]: 8.43 s; Activity_index [29]: 0.6; Activity_index [30]: 1.2; Activity_index [31]: 0.9; inhibition (INH) [32]: 42%; inhibition (INH) [33]: 45%; inhibition (INH) [34]: 51%; MED [22]: inactive; Activity [35]: 85.5%; Activity [36]: 99.3%; Activity [37]: 100%; Activity [38]: 100%
